The values below come from ChEMBL document CHEMBL4038284, “Synthesis of novel quinoline-based 4,5-dihydro-1H-pyrazoles as potential anticancer, antifungal, antibacterial and antiprotozoal agents” (Eur J Med Chem, 2017).

As a reminder, the LC50 is the concentration that kills 50% of the test population. Lower therefore signals greater toxicity. A word on the EC50: it is the concentration at which the effect is half-maximal.

Values after ≈ are worked out from the molar mass of the structure shown.

Series [1] deals with U-937. Description: Cytotoxicity against human U937 cells after 72 hrs by MTT assay. Conditions: u-937, 72 h. The class given is cell-based. Summed up:
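Exponentially growing U-937 at 1 × 10^5 cells/mL in RPMI-1640 with 10% FBS were exposed to 200, 50, 12.5 and 3.125 µg/mL for 72 h at 37 °C, 5% CO2. MTT for 3 h, stopped with isopropanol/SDS, formazan read at 570 nm, blank-corrected. LC50 by Probit from % viability against untreated cells. Triplicate, at least two independent experiments.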

The test system of series [2] is Trypanosoma cruzi. As to the kind of experiment: Antitrypanosomal activity against Trypanosoma cruzi Tulahuen intracellular amastigote harboring LacZ infected in human U937 cells after 72 hrs by CPRG/Nonidet reagent based spectrophotometric method. The class given is functional, cell-based. The conditions noted are these: U-937, 72 h. Summed up: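 U-937 cells at 2.5 × 10^5 cells/mL in RPMI-1640 with 10% serum and 0.1 µg/mL PMA were infected with β-galactosidase-transfected Tulahuen epimastigotes at 5 parasites per cell. Infected cells were exposed to 50, 12.5, 3.125 and 0.78 µg/mL for 72 h. CPRG (100 uM) and 0.1% Nonidet P-40 were added for 3 h, read at 570 nm. EC50 by Probit. Triplicate, at least two experiments; benznidazole as reference.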

Series [3] concerns Plasmodium falciparum. Description: Antiplasmodial activity against chloroquine-sensitive Plasmodium falciparum 3D7 assessed as reduction in parasitic LDH activity after 48 hrs by Malstat reagent based […] method. It is filed as functional. The conditions noted are these: 3D7, 48 h. In a few lines: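 Unsynchronized P. falciparum 3D7 at 0.5% parasitemia and 1% hematocrit in RPMI with 3% Albumax II. Exposed to 100, 25, 6.25 and 1.56 µg/mL for 48 h at 37 °C under 90% N2/5% CO2/5% O2. After three freeze-thaw cycles, LDH measured with Malstat and NBT/PES, 1 h in the dark, read at 650 nm. IC50 by Probit; triplicate, ≥2 experiments.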

For series [4], the system named is Cryptococcus neoformans. Description: Growth inhibition of Cryptococcus neoformans ATCC 32264 at 250 ug/ml incubated for 48 hrs under dark condition by broth microdilution method relative to control. It is filed as functional. Conditions: ATCC 32264, 48 h, read-out: GI. Summed up: (§1)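 CLSI M27-A3 broth microdilution in RPMI-1640, DMSO ≤1%. Inoculum 1-5 × 10^3 CFU/mL. Incubated 48 h at 30 °C, dark. % inhibition = 100 − (OD405 test − sterility control)/(OD405 growth control − sterility control), with growth and sterility control wells. Triplicate.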

Series [5] deals with Cryptococcus neoformans. As to the kind of experiment: Growth inhibition of Cryptococcus neoformans ATCC 32264 at 125 ug/ml incubated for 48 hrs under dark condition by broth microdilution method relative to control. It is filed as functional. The conditions noted are these: ATCC 32264, 48 h, read-out: GI. Summed up: as §1
Series [6] has as its system Cryptococcus neoformans. Description: Growth inhibition of Cryptococcus neoformans ATCC 32264 at 62.5 ug/ml incubated for 48 hrs under dark condition by broth microdilution method relative to control. It is filed as functional. The conditions noted are these: ATCC 32264, 48 h, read-out: GI. Summed up: as §1
The test system of series [7] is Cryptococcus neoformans. As to the kind of experiment: Growth inhibition of Cryptococcus neoformans ATCC 32264 at 31.25 ug/ml incubated for 48 hrs under dark condition by broth microdilution method relative to control. The class given is functional. Conditions: ATCC 32264, 48 h, read-out: GI. In a few lines: as §1
(In general: In broth dilution the organism is exposed to a series of concentrations in liquid medium.)

Series [8] deals with Cryptococcus neoformans. Description: Growth inhibition of Cryptococcus neoformans ATCC 32264 at 15.62 ug/ml incubated for 48 hrs under dark condition by broth microdilution method relative to control. The conditions noted are these: ATCC 32264, 48 h, read-out: GI. The class given is functional. Summed up:
as §1

Series [9] concerns Cryptococcus neoformans. As to the kind of experiment: Growth inhibition of Cryptococcus neoformans ATCC 32264 at 7.8 ug/ml incubated for 48 hrs under dark condition by broth microdilution method relative to control. Conditions: ATCC 32264, 48 h, read-out: GI. The class given is functional. In a few lines:
as §1

Series [10] concerns Cryptococcus neoformans. As to the kind of experiment: Growth inhibition of Cryptococcus neoformans ATCC 32264 at 3.4 ug/ml incubated for 48 hrs under dark condition by broth microdilution method relative to control. The class given is functional. The conditions noted are these: ATCC 32264, 48 h, read-out: GI.

`O=C(Cn1ccnc1[N+](=O)[O-])NCc1ccccc1` [BENZNIDAZOLE]: in series [1], the LC50 was found to be 180 µg/mL (≈ 692 µM). The same compound displayed an EC50 in series [2] of 10.7 µg/mL (≈ 41.1 µM).

As for `CCN(CC)CCCC(C)Nc1ccnc2cc(Cl)ccc12.O=P(O)(O)O.O=P(O)(O)O` (stereo unspecified) [CHLOROQUINE PHOSPHATE], the EC50 in [3] was found to be 18.9 µg/mL.

Regarding `C[C@@H]1[C@H](O)[C@@H](C)/C=C/C=C/C=C/C=C/C=C/C=C/C=C/[C@H](O[C@@H]2O[C@H](C)[C@@H](O)[C@H](N)[C@@H]2O)C[C@@H]2O[C@](O)(C[C@@H](O)C[C@@H](O)[C@H](O)CC[C@@H](O)C[C@@H](O)CC(=O)O[C@H]1C)C[C@H](O)[C@H]2C(=O)O` [AMPHOTERICIN B], the inhibition of growth at 250 µg/mL in series [4] amounted to 100%. The inhibition of growth at 125 µg/mL in series [5] was found to be 100%. Further, the inhibition of growth at 62.5 µg/mL in series [6] worked out at 100%. Also, in series [7], the inhibition of growth at 31.25 µg/mL worked out at 100%. Also, the inhibition of growth at 15.62 µg/mL in series [8] was determined as 100%. The inhibition of growth at 7.8 µg/mL in [9] was 100%. Moreover, in series [10], the inhibition of growth at 3.4 µg/mL was found to be 100%. For the same compound, the LC50 in series [1] was 36 µg/mL (≈ 39 µM).
